In ChEMBL document CHEMBL1799976, “Neurosteroid analogues. 15. A comparative study of the anesthetic and GABAergic actions of alphaxalone, Δ16-alphaxalone and their corresponding 17-carbonitrile analogues” (Bioorg Med Chem Lett, 2010):
pEC50, pIC50: −log10 of the molar value. The source made the active and inactive calls. No cut-off for these calls is given here.

Experiments:
Oocyte [1] = test: Modulation of rat GABA-A alpha1beta2gamma2L receptor expressed in Xenopus oocytes assessed as increase of GABA-induced chloride current at 10 uM by two electrode voltage-clamp method relative to control; format: cell-based
How it was run: (§1)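 Two-electrode recording of GABA currents in Xenopus oocytes expressing rat α1β2γ2L GABA-A receptors. The control current was evoked with 2 μM GABA, then compound was co-applied at 0.1, 1 or 10 μM. Each value is the current with compound divided by the current without it, from at least four oocytes (SEM, N ≥ 4).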

Oocyte [2] = test: Modulation of rat GABA-A alpha1beta2gamma2L receptor expressed in Xenopus oocytes assessed as increase of GABA-induced chloride current by two electrode voltage-clamp method relative to control; format: cell-based; how it was run: as §1
Xenopus laevis [3] = test: Anesthetic effect on prelimb-bud stage of Xenopus laevis tadpole assessed as loss of swimming reflex; format: functional, organism-based
How it was run: (§2)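 Behavioural reflex end points in tadpoles, with 10 animals at each of five or more concentrations. The highest concentration tested was 10 μM, and "none" means no reflex was lost at that level. EC50 was taken for each reflex, with error given as standard error of the mean.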

Oocyte [4] = test: Modulation of rat GABA-A alpha1beta2gamma2L receptor expressed in Xenopus oocytes assessed as increase of GABA-induced chloride current at 0.1 uM by two electrode voltage-clamp method relative to control; format: cell-based; how it was run: as §1
Oocyte [5] = test: Modulation of rat GABA-A alpha1beta2gamma2L receptor expressed in Xenopus oocytes assessed as increase of GABA-induced chloride current at 1 uM by two electrode voltage-clamp method relative to control; format: cell-based; how it was run: as §1
Xenopus laevis [6] = test: Anesthetic effect on prelimb-bud stage of Xenopus laevis tadpole assessed as loss of swimming reflex at 3 uM; format: functional, organism-based
How it was run: (§3)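 Swimming-reflex scoring in tadpoles at single bath concentrations of 3 μM and 10 μM. Results are reported as whether the tadpoles kept or lost the reflex at each concentration.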

Oocyte [7] = test: Modulation of rat GABA-A alpha1beta2gamma2L receptor expressed in Xenopus oocytes assessed as increase of chloride current at 10 uM by two electrode voltage-clamp method relative to GABA; format: cell-based
How it was run: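 Direct gating test on oocytes expressing rat α1β2γ2L GABA-A receptors. Compound was applied alone at 10 μM with no GABA. The current is expressed as compound-only current divided by the current to 2 μM GABA, from at least four oocytes (SEM).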

Xenopus laevis [8] = test: Anesthetic effect on prelimb-bud stage of Xenopus laevis tadpole assessed as loss of swimming reflex at 10 uM; format: functional, organism-based; how it was run: as §3
Xenopus laevis [9] = test: Anesthetic effect on prelimb-bud stage of Xenopus laevis tadpole assessed as loss of righting reflex; format: functional, organism-based; how it was run: as §2
[10] = Displacement of [35S]TBPS from GABA-A receptor picrotoxin binding site in rat brain cortical membranes after 2 hrs by scintillation counting; format: cell membranes, Membrane

Compound	fold change (FC) (Oocyte [1])	Activity (Oocyte [2])	pEC50 (Xenopus laevis [3])	fold change (FC) (Oocyte [4])	fold change (FC) (Oocyte [5])	Activity (Xenopus laevis [6])	fold change (FC) (Oocyte [7])	Activity (Xenopus laevis [8])	pEC50 (Xenopus laevis [9])	pIC50 [10]
CC(=O)[C@H]1CC[C@H]2[C@@H]3CC[C@H]4C[C@H](O)CC[C@]4(C)[C@H]3C(=O)C[C@]12C [ALFAXALONE]	19.6	Dose-dependent effect	5.26	2.91	4.7	inactive	0.11	Active	5.95	–
C[C@]12CC[C@@H](O)C[C@@H]1CC[C@H]1[C@@H]3CC[C@H](C#N)[C@@]3(C)CC(=O)[C@@H]12	21.1	–	5.26	1.12	4.59	inactive	0.14	Active	6.14	6.72
C[C@]12CC[C@@H](O)C[C@@H]1CC[C@@H]1[C@@H]2C(=O)C[C@]2(C)C(C#N)=CC[C@@H]12	23.8	–	5.26	1.49	4.07	inactive	0.21	Active	5.98	6.44
CC(=O)C1=CC[C@H]2[C@@H]3CC[C@H]4C[C@H](O)CC[C@]4(C)[C@H]3C(=O)C[C@]12C	1.87	–	–	0.94	0.97	–	0.08	inactive	< 5.00	5.65
